Test results published in ChEMBL document CHEMBL1800063, “Isolation and structural elucidation of proline-containing cyclopentapeptides from an endolichenic Xylaria sp” (2011).
Activity calls are given as the source filed them. No cut-off for these calls is given here.

How the values were obtained:
Candida albicans [1] = test: Antifungal activity against Candida albicans SC5314 at 100 ug/mL after 16 hrs by broth microdilution method; format: functional, organism-based
Summary of the method: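 Candida albicans SC5314 broth microdilution adapted from CLSI M-27A. Overnight culture suspended in RPMI 1640 at 1 × 10^4 cfu/mL. 2 μL of sample plus 80 μL of suspension per well, incubated at 35 °C for 16 h. Ketoconazole was the positive control. Growth was read as optical density against blank-control wells to give the MIC.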

Candida albicans [2] = test: Antifungal activity against Candida albicans SC5314 at 100 ug/mL after 16 hrs by CLSI M-27A broth microdilution method in presence of 0.004 ug/mL ketoconazole relative to compound alone; format: functional, organism-based
Candida albicans [3] = test: Antifungal activity against Candida albicans SC5314 at 6.25 ug/mL after 16 hrs by broth microdilution method in presence of 0.004 ug/mL ketoconazole relative to compound alone; format: functional
Candida albicans [4] = test: Antifungal activity against Candida albicans SC5314 at 1 ug/mL after 16 hrs by broth microdilution method in presence of 0.004 ug/mL ketoconazole relative to compound alone; format: functional

| SMILES | Activity (Candida albicans [1]) | Activity (Candida albicans [2]) | fractional inhibitory concentration index (FICI) (Candida albicans [3]) | fractional inhibitory concentration index (FICI) (Candida albicans [4]) |
| --- | --- | --- | --- | --- |
| CC(C)[C@@H](C)/C=C/[C@@H](C)[C@H]1CC[C@H]2C3=C[C@@H](O)[C@@]4(O)C[C@@H](O)CC[C@]4(C)[C@H]3CC[C@]12C | inactive | inactive | – | – |
| CC(C)[C@@H](C)/C=C/[C@@H](C)[C@H]1CC[C@H]2C3=CC=C4C[C@@H](O)CC[C@]4(C)[C@H]3CC[C@]12C | inactive | inactive | – | – |
| CC[C@@H](C)[C@H]1NC(=O)[C@H](C(C)C)NC(=O)[C@H](Cc2ccccc2)N(C)C(=O)[C@@H]2CCCN2C(=O)[C@H](CC(C)C)NC1=O | inactive | – | <0.3125 | – |
| CO[C@@H]1C=C2C3CC[C@H](C(C)/C=C/C(C)C(C)C)[C@@]3(C)CC[C@@H]2[C@@]2(C)CC[C@H](O)C[C@]12O (some centres not stated) | inactive | inactive | – | – |
| CC(C)[C@@H]1OC(=O)[C@@H](Cc2ccccc2)N(C)C(=O)[C@H](C(C)C)OC(=O)[C@@H](Cc2ccccc2)N(C)C(=O)[C@H](C(C)C)OC(=O)[C@@H](Cc2ccccc2)N(C)C1=O [BEAUVERICIN] | – | – | – | <0.375 |
| CC(C)[C@@H](C)/C=C/[C@@H](C)[C@H]1CC[C@@H]2[C@]1(C)CCC1[C@]23C=CC2(CC(O)CC[C@]12C)OO3 (some centres not stated) | inactive | inactive | – | – |
| CC(C)C(C)/C=C/[C@@H](C)[C@H]1CCC2=C3C=CC4=CC(=O)CC[C@]4(C)[C@H]3CC[C@@]21C (some centres not stated) | inactive | inactive | – | – |
| CC(C)[C@@H](C)/C=C/[C@@H](C)[C@H]1CC[C@H]2C3=CC(=O)C4=CC(=O)CC[C@]4(C)[C@H]3CC[C@]12C | inactive | inactive | – | – |
| C[C@]1(CCO)CC[C@H]2C(=CC[C@@H]3[C@]2(C)CCC[C@@]3(C)C(=O)O)C1 | inactive | inactive | – | – |
